Screens deposited in PubChem BioAssay by several laboratories.
An excerpt weighted towards active compounds, which were near 3.1% of everything screened.
HSF1 activator – increases HSF-1 driven luciferase reporter signal; NIH3T3-HGL HSF-1 luciferase reporter, MG132, 8 h; 100% = twice DMSO control signal; activation, % at 9 µM; 1.7% of 300,000 active;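 active = mean replicate activation of at least 50% with a set share of replicates each reaching 50%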;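 note: 0% = median of the neutral control wells and 100% = twice that signal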
Hsp70 activator – transcriptional activators of Hsp70; HeLa Hsp70 promoter luciferase reporter, luminescence; scaled: vehicle 0, proteasome-inhibitor control 100%; activation, % at 10 µM; 0.04% of 200,000 active;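 active = activation above the mean across all tested compounds plus 3 SD, cutoff set per campaign, cut at about 5.5% in these data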;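 note: 100% = MG132 at 30 µM as the positive control and 0% = DMSO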
HKDC1 inhibitor – blocks human hexokinase HKDC1 activity; Q2TB90; inhibition, % at 20 µM; recombinant HKDC1, G6PDH/diaphorase resazurin coupled fluorescence; 0.16% of 340,000 active;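 active = inhibition above about 35% when tested at 20 µM, limit read from the data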;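 note: plate controls were DMSO wells with enzyme for no effect and DMSO wells lacking enzyme for full effect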
Target sequence (Q2TB90 whole entry, looked up): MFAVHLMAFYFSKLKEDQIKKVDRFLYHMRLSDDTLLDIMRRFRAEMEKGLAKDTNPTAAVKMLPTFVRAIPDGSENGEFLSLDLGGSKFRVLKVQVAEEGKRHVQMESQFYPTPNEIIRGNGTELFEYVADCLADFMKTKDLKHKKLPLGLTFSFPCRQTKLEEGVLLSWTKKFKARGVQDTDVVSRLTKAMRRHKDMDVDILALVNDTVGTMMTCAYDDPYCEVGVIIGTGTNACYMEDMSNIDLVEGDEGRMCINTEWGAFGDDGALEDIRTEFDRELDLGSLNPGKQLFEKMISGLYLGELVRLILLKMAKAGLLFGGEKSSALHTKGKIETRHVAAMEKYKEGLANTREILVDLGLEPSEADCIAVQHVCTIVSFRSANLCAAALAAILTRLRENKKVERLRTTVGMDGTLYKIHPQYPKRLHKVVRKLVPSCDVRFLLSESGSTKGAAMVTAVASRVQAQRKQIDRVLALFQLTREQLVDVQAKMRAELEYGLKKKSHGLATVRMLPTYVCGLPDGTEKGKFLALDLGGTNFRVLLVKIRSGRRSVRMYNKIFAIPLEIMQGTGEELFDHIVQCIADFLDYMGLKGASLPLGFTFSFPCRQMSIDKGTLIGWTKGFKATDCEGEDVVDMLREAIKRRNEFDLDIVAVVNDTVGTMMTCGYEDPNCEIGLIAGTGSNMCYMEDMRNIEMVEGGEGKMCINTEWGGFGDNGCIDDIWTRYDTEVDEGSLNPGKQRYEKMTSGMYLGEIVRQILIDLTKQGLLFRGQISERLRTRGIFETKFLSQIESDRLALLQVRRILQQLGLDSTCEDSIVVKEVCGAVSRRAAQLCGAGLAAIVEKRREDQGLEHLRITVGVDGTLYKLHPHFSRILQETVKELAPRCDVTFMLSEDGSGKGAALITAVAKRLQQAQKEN
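Material – in-house recombinant HK5 (HKDC1) enzyme · Quantity – HKDC1 at 5 µg/mL · Buffer or medium – pH 8.0 Tris buffer with 10 mM MgCl2 · Reagent – glucose with 1 mM ATP · Dosing – single 20 µM dose · Times – reaction time 90 min, room temperature, protected from light · Technique – resorufin fluorescence at 613 nm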
HSP90 inh – inhibitors of HSP90 luciferase refolding in rabbit reticulocyte lysate; inhibition, % at 5.6 µM; AID 1789; luciferase refolding luminescence, 3 h; 0.91% of 290,000 active;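 active = inhibition above the screen-wide mean plus 3 SD, computed separately per campaign, cut at about 16% in these data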;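 note: 0% = DMSO wells and 100% = 60 µM geldanamycin wells; inhibitors lower the luminescence because luciferase stays unfolded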
TbHK1 inh – T. brucei hexokinase 1 inhibition; recombinant TbHK1, G6PDH-coupled NADH A340; inhibition, % at 10 µM; 0.11% of 220,000 active;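 active = inhibition of 50% or more in the single-dose primary screen; inactive = inhibition below 50%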
HSF1 inhib – HSF1 inhibition. 0.77% of 300,000 active. NIH3T3-HGL HSE-luciferase, MG132-induced, luminescence 8 h; stronger effect = lower value. activity change, negative = inhibition, % at 7.5 µM (by protocol);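 active = more than half of replicate wells show activity change below -50%, luminescence cut by over half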;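 note: luciferase reports HSF-1 transcriptional activity via heat shock element; 0% = median of DMSO wells and -100% = zero luminescence signal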
HSP90 confirm – HSP90 inhibition, confirmation assay. shares compounds with HSP90 inh. rabbit reticulocyte lysate, luciferase refolding luminescence, 3 h. inhibition, % at 5.9 µM. 64% of 2,300 active. AID 1846; in the data active = inhibition above about 18%;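 note: 0% = vehicle wells and 100% = reference inhibitor wells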
luciferase ctr – firefly luciferase inhibition, HSP90 counter-screen; shares compounds with HSP90 inh; purified native firefly luciferase, luminescence; inhibition, % at 5.9 µM; 48% of 2,300 active; AID 1847;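 active = inhibition above the mean inhibition of all tested sample wells plus 3 SD, cut at about 10% in these data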;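 note: 0% = DMSO with luciferase and 100% = wells lacking luciferase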
HKDC1 act conf2 – confirmation of human HKDC1 activators. shares compounds with HKDC1 inhibitor. recombinant HKDC1, G6PDH/diaphorase resazurin fluorescence; stronger effect = lower value. inhibition, % at 20 µM. 14% of 740 active. AID 504708;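 active = inhibition at or below a set negative limit, negative inhibition meaning the enzyme was activated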
Starred values were filed as active, the others as inactive; / = not tested or not shown.

SMILES	HSF1 activator	Hsp70 activator	HKDC1 inhibitor	HSP90 inh	TbHK1 inh	HSF1 inhib	HKDC1 act conf2	others
CC[C@H](C)/C=C(C)/C=C/C1=CC2=C(Cl)C(=O)[C@@](C)(OC(C)=O)C(=O)C2=CO1	0	/	63*	/	/	-4	46
c1ccc(CCN2CCCCC2)nc1	/	/	-5	/	/	/	/
CCOC(=O)c1c(C)[nH]c(C)c1C(=O)C(Cc1ccccc1)N(C)C (stereo not given)	-11	/	-5	22*	/	-1	/	HSP90 confirm=-1;luciferase ctr=-6
ClC1=C(Cl)C2(Cl)C3C(Cl)C=CC3C1(Cl)C2(Cl)Cl (stereo not given)	/	/	-3	/	/	/	/
Cc1nc2c(=O)n(C)c(=O)nc-2n(C)n1	-95	0	18	78*	14	-94*	/	HSP90 confirm=80*;luciferase ctr=83*
O=C1CC=C2C3CC4N(CCC45c4ccccc4N1C25)CC3=CCO (stereo not given)	/	/	-4	/	/	/	/
CCOP(=O)(OCC)C(Cc1ccccc1)NC(C)=O (stereo not given)	-3	/	-6	-8	-4	-3	/
COc1cc2c(cc1OC)C1[C@H]3C(=CC[C@H]1OC2O)CCN3C (stereo not given in full)	/	/	-4	/	/	/	/
O=C(O)CC1OCC=C2CN3CCC45C6=CC(=O)C(=O)C([N+](=O)[O-])=C6NC4C1C2CC35 (stereo not given)	-7	/	43*	35*	-19	-4	29	HSP90 confirm=72*;luciferase ctr=-2
CCC(C)/C=C(C)/C=C/C1=CC2=C(Cl)C(=O)C(C)(OC(C)=O)C(=O)C2=CO1 (stereo not given)	-9	0	20	-4	-58	-4	/
O=C1NC(=S)N(c2ccc(F)cc2)C(=O)/C1=C/c1ccco1	-1	/	/	1	/	2	/
O=C1CC=C2C3CC4N(CCC45c4cc(O)c(O)cc4N1C25)CC3=CCBr (stereo not given)	/	/	45*	/	/	/	26
Cc1cc(/C=C2\C(=O)NC(=O)N(c3ccc(Cl)cc3)C2=O)c(C)n1-c1sc2c(c1C#N)CCCC2	-27	0	69*	3	0	-6	56
C/C(=N\N1CCN(C)CC1)c1c(O)[nH]c(=O)[nH]c1=O	-2	0	-8	-1	-2	-7	/
CCCNC(=O)N1[C@H]2CC[C@@H]1C(C(=O)OC)=C(c1ccc(C(C)=O)cc1)C2	/	/	-7	/	/	/	/
N#CC1=C(N)Oc2c(c(=O)sc3ccccc23)C1c1ccncc1 (stereo not given)	15	0	-58	-3	-9	-7	-22
COc1ccccc1-n1c(-c2cccs2)nc2ccccc2c1=O	8	0	17	17*	-9	5	/	HSP90 confirm=0;luciferase ctr=-10
NC(=O)c1ccc(N=Cc2c(O)n(Cc3ccco3)c(=O)[nH]c2=O)cc1	2	/	36*	9	-32	-5	-17
CN1CC[C@@]2(C)c3cc(O)ccc3N(C)C2O1 (stereo not given in full)	11	/	16	/	/	-1	/
CC1CCCC(NC(=O)CNC(=S)N2CC3CC(C2)c2cccc(=O)n2C3)C1C (stereo not given)	11	/	-2	-5	/	-1	/
Cc1ccccc1-n1c(O)c(/C=N/Nc2nc3c(c(=O)n(C)c(=O)n3C)n2C)c(=O)[nH]c1=S	12	0	11	-1	-1	-2	/
O=C(NCCO)c1nsnc1NCCCl	/	0	-7	0	-14	/	/
CC1=CC(=O)OC2CC3OC4C[C@@H](C)C5OC6CC7O[C@]8(C)C/C=C\C9OC%10CC%11OC(CC(C)C%12OCCO%12)CC(O)[C@]%11(C)OC%10CC9OC8C[C@]7(C)O[C@]6(C)CCC5OC4C[C@]3(C)OC12 (stereo not given in full)	/	/	-3	/	/	/	/
Cc1ccc2c(C)c3ccc4ccccc4c3c[n+]2c1	/	/	-53	/	/	/	-65*
O=C1NC(=S)N(c2ccc(F)cc2)C(=O)/C1=C\c1ccoc1	/	0	51*	-1	30	/	55
SMILES	HSF1 activator	Hsp70 activator	HKDC1 inhibitor	HSP90 inh	TbHK1 inh	HSF1 inhib	HKDC1 act conf2	others
CN(C)C(Cc1ccccc1)C(=O)c1ccccc1 (stereo not given)	9	0	-1	-4	-1	0	/
CCOC(=O)CSc1ccc(C(=O)N2CCC3(CC2)OCCO3)cc1[N+](=O)[O-]	6	/	-8	-2	/	-8	/
CN1CCN(c2cccc3c2C(=O)c2ccccc2C3=O)CC1	-18	0	-3	19*	-4	-25	/	HSP90 confirm=20*;luciferase ctr=1
COc1ccc(N2C(=O)/C(=C/c3ccc(C)o3)C(=O)NC2=S)cc1	8	/	12	1	/	-1	/
CCOC(=O)c1c(-n2c(C)cc(/C=C3\C(=O)NC(=O)N(C)C3=O)c2C)sc2c1CCCC2	22	0	51*	-3	-1	6	34
CC(C)(C)c1ccc(O)c(N=Cc2c(O)ccc3ccccc23)c1	-10	/	22	30*	/	10	/	HSP90 confirm=30*;luciferase ctr=-6
CN1CC[C@@]2(C)c3cc(O)ccc3N(C)[C@@H]12	/	/	33	/	/	/	17
Cc1ccc(-n2c(O)c(/C=N/Nc3ccccc3)c(=O)[nH]c2=O)cc1C	5	/	-2	1	-28	4	/
COC(=O)C1=C(c2ccc(-c3ccccc3)c(F)c2)C[C@@H]2CC[C@H]1N2C(=O)N1CCOCC1	/	/	0	/	/	/	/
COc1ccc(N/N=C/c2c(O)n(-c3ccc(C)c(C)c3)c(=O)[nH]c2=O)cc1	-24	0	0	19*	-6	-5	/	HSP90 confirm=29*;luciferase ctr=-6
Clc1cc(Cl)cc(NC2=NCCS2)c1	-7	/	-1	2	-7	3	/
COc1ccc(OC)c(N2C(=O)/C(=C/c3ccco3)C(=O)NC2=S)c1	-7	/	82*	0	/	-1	77
O=C1CC(c2cccnc2)=NN1c1ccccc1	7	0	-11	28*	-2	-1	/	HSP90 confirm=3;luciferase ctr=0
CNC(=O)Oc1ccc(-c2cn3cc(C)ccc3n2)cc1	2	-1	17	56*	-4	2	/	HSP90 confirm=68*;luciferase ctr=52*
COc1ccccc1-n1c(-c2ccccc2)nc2ccccc2c1=O	6	/	4	-2	/	-3	/
Cn1c(=O)c2c(nc(N/N=C/c3c(O)n(C4CCCCC4)c(=S)[nH]c3=O)n2C)n(C)c1=O	-3	/	-46	-4	-21	-3	-49*
COC(=O)C1=C(C(=O)OC)SC2(S1)C(C(=O)OC)=C(C(=O)OC)Sc1c2ssc1=O	/	/	-109	/	/	/	-89*
Cc1ccccc1-n1c(O)c(/C=N/NC(=O)c2ccccc2O)c(=O)[nH]c1=S	-64	/	-8	21*	-12	-55*	/	HSP90 confirm=52*;luciferase ctr=48*
C=C(C)[C@@H]1[C@H]2OC(=O)[C@H]1[C@]1(O)C[C@H]3O[C@]34C(=O)O[C@H]2[C@]14C	/	/	0	/	/	/	/
N#CC(C#N)=Cc1ccc(C=C(C#N)C#N)cc1	/	/	38*	49*	3	/	-4
CCOP(=S)(NN(Cc1ccccc1)C(=O)c1ccccc1)OCC	22	0	-3	42*	32	8	/	HSP90 confirm=5;luciferase ctr=0
O=[N+]([O-])c1cccc(NP(=O)(N2CC2)N2CC2)c1	/	/	-2	/	/	/	/
